Assay results from publication PMC4430358 (Bioorganic & medicinal chemistry letters, 2015).
“Also recorded” adds a separate entry of the source.

How the values were obtained:
[1] = system: GROα-mediated intracellular calcium release in isolated human PMNs; experiment: Inhibition of GROα-mediated intracellular calcium release in isolated human PMNs; type: cell-based; settings: for fold drop in activity relative to compound 5: PMN calcium release assay; for activity in the PMN assay: compared to compound 5
[2] = Rat pharmacokinetics; type: in vivo; settings: 1 mg/kg oral gavage in neat Labrasol; for plasma levels after oral gavage: LLOQ approximately 20 nM
[3] = Solubility in aqueous systems; type: physicochemical
[4] = target: T1, CXCR2 (Homo sapiens, UniProt P25025); experiment: PathHunter β-arrestin assay; type: cell-based
T1 sequence (P25025 1-360): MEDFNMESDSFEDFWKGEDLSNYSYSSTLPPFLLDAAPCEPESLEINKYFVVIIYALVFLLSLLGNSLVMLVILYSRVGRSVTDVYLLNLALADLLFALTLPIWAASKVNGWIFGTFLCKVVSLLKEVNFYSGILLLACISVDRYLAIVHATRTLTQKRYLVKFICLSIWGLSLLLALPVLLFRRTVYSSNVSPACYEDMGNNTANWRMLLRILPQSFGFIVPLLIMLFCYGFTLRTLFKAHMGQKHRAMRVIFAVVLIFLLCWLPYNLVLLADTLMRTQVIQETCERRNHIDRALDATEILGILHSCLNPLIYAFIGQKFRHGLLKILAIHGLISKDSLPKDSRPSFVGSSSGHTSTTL

[5] = Metabolic stability in monkey liver microsomes; type: in vitro ADME; settings: Microsome stability (% remaining @ 60 min) monkey, 37°C, LC-MS
[6] = system: Sprague-Dawley rats; experiment: Ozone rat model of pulmonary inflammation; type: in vivo; settings: 1 mg/kg IV at t = 0, 5 and 9 h; 1 ppm ozone 4 h; BALF at 24 h
Method in brief: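 Sprague-Dawley rats, n = 4 per cohort, given IV vehicle (negative and positive groups) or test compound at 1 mg/kg at t = 0. They were then exposed to air (negative) or 1 ppm ozone for 4 h and redosed at 5 and 9 h. At 24 h rats were sacrificed and BALF collected. Cells were spun down, Wright-Giemsa stained and counted. BALF protein was measured by Bradford assay.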

[7] = Metabolic stability in rat liver microsomes; type: in vitro ADME
Method in brief: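 Test compound at 1 μM incubated with isolated rat liver microsomes for 60 min at 37 °C. Samples analysed by LC-MS at 0 and 60 min. Result expressed as percent parent remaining at 60 min.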

[8] = system: healthy subjects; settings: clinical evaluation; cited from earlier work

**Q.** Which “fold drop in activity relative to compound 5” value [1] does the source give for O=C(Nc1ccc(F)cc1)c1ccc(SCCCCB(O)O)nc1 [Compound 10] here?
**A.** 18 fold

**Q.** For O=C(Nc1ccc(F)cc1)c1ccc(SCc2cccc(B(O)O)c2)nc1 [Compound 8], which “fold drop in activity relative to compound 5” value [1] is on record?
**A.** 30 fold

**Q.** For COc1ccc(B(O)O)c(CSc2ccc(C(=O)Nc3ccc(F)cc3)cn2)c1 [Compound 14], which “fold drop in activity relative to compound 5” value [1] is on record?
**A.** 2 fold

**Q.** For O=C(Nc1ccc(F)cc1)c1ccc(SCc2cc3c(cc2B(O)O)OCO3)nc1 [Compound 13], which “activity in the PMN assay” value [1] is on record?
**A.** complete lack of activity

**Q.** With O=C(Nc1ccc(F)cc1)c1ccc(SCCc2ccccc2B(O)O)nc1 [Compound 11] as the molecule, how does the “fold drop in activity relative to compound 5” value [1] read?
**A.** 10 fold

**Q.** For O=C(Nc1ccc(F)cc1)c1ccc(SCc2cc(F)ccc2B(O)O)nc1 [Compound 15], which “activity in the PMN assay” value [1] is on record?
**A.** equipotent

**Q.** What does the source list for O=C(Nc1ccc(F)cc1)c1ccc(SCc2cc(OC(F)(F)F)ccc2B(O)O)nc1 [Compound 6, 6-(2-boronic acid-5-trifluoromethoxy-benzylsulfanyl)-N-(4-fluoro-phenyl)-nicotinamide]?
**A.** Rat PK AUC Oral [2]: <LLOQ; plasma levels after oral gavage [2]: < 20 nM; solubility in aqueous systems [3]: insolubility in aqueous systems; mode of action [4]: full antagonist; remaining at 1 h, 1 μM [5]: > 90%; PMN influx to the lungs (BALF) [6]: significantly decreased PMN influx to the lungs to near undetectable levels; also recorded: potent inhibition of PMN recruitment; also recorded: potent inhibition of neutrophil influx; macrophage influx (BALF) [6]: significantly decreased; remaining at 1 h, 1 μM [7]: > 90%

**Q.** What does the source list for O=C(Nc1ccc(F)cc1)c1ccc(SCc2ccccc2B(O)O)nc1 [Compound 5]?
**A.** Rat PK AUC Oral [2]: <LLOQ; plasma levels after oral gavage [2]: < 20 nM; solubility in aqueous systems [3]: insolubility in aqueous systems

**Q.** With COc1cc(CSc2ccc(C(=O)Nc3ccc(F)cc3)cn2)c(B(O)O)cc1OC [Compound 12] as the molecule, how does the “activity in the PMN assay” value [1] read?
**A.** complete lack of activity

**Q.** With CC[C@@H](Nc1c(Nc2cccc(C(=O)N(C)C)c2O)c(=O)c1=O)c1ccc(C)o1 [navarixin] as the molecule, how does the “ozone inhalation-induced sputum PMN recruitment” value [8] read?
**A.** inhibited
